PMC7482441 (Pharmacological Research, 2020)

How the values were obtained:
ambulant boys with DMD = test: Phase Ib safety assessments; format: in vivo, human
Method in brief: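 Open-label study in boys aged 6–14 with genetically confirmed DMD, walking ≥75 m and on stable corticosteroids ≥6 months. Dosing was oral, 50–300 mg TID for 4 weeks, in 4 ascending cohorts. Assessments at screening, weeks 1, 2 and 4, and 1–2 weeks post-treatment: physical exam, AEs, supine/standing blood pressure and heart rate, respiratory rate. Also 12-lead ECG with QT, read locally and centrally, plus blood/urine haematology and biochemistry.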

[1] = Population PK / non-compartmental analysis of plasma Rimeporide in DMD boys; format: in vivo, human; details: for half-life: male, human, plasma, po
Method in brief: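 Sparse plasma sampling: Day 1 pre-dose, 0.5–1, 1–2, 2.5–3.5 and ~6 h post-dose; Day 28 at 0.5–1 and ~6 h. Drug was quantified by a validated LC–MS/MS method. A 3-compartment population model with absorption and first-order elimination was fitted in NONMEM, pooled with healthy-volunteer and heart-failure data.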

[2] = tested on: CK T (Creatine Kinase total); test: Circulating biomarker, baseline vs 4-week treatment; format: in vivo, human; details: 20 DMD patients, Electrophoresis, p-value 0.0007, FDR 0.24
IGFBP6 = test: as above; format: in vivo, human; details: 20 DMD patients, OLink, p-value 0.0044, FDR 0.89
healthy male subjects = details: earlier Merck KGaA phase I studies; cited from earlier work
animal models = details: cited from earlier work
[3] = tested on: sodium-proton exchanger isoform 1 (NHE-1); details: cited from earlier work
[4] = Cohort 3 N = 5, 450 to 600 mg daily oral, 4 weeks
[5] = Cohort 4 N = 5, 600 to 900 mg daily oral, 4 weeks

In the case of `[H]/N=C(\N)NC(=O)c1cc(S(C)(=O)=O)c(S(C)(=O)=O)cc1C` [Rimeporide], the “Cough: patients (events)” value (ambulant boys with DMD; [4]) is reported as 1 (1 event), the “Diarrhoea: patients (events)” value (ambulant boys with DMD; [4]) is reported as 3 (4 events) and the “Dizziness: patients (events)” value (ambulant boys with DMD; [4]) is reported as 1 (1 event). The “Ear and labyrinth disorders: patients (events)” value (ambulant boys with DMD; [4]) was 0, the “Fall: patients (events)” value (ambulant boys with DMD; [4]) was 0 and the “Flushing: patients (events)” value (ambulant boys with DMD; [4]) was 1 (1 event). The “Gastrointestinal disorders: patients (events)” value (ambulant boys with DMD; [4]) was 4 (8 events), the “General disorders and administration site conditions: patients (events)” value (ambulant boys with DMD; [4]) was 0 and the “Headache: patients (events)” value (ambulant boys with DMD; [4]) was 2 (2 events). The “Infections and infestations: patients (events)” value (ambulant boys with DMD; [4]) was 2 (2 events), the “Injury, poisoning and procedural complications: patients (events)” value (ambulant boys with DMD; [4]) was 0 and the “Mouth ulceration: patients (events)” value (ambulant boys with DMD; [4]) was 0. The “Nasopharyngitis: patients (events)” value (ambulant boys with DMD; [4]) was 2 (2 events), the “Nervous system disorders: patients (events)” value (ambulant boys with DMD; [4]) was 3 (3 events) and the “Oropharyngeal pain: patients (events)” value (ambulant boys with DMD; [4]) was 0. The “Presyncope: patients (events)” value (ambulant boys with DMD; [4]) was 0, the “Pyrexia: patients (events)” value (ambulant boys with DMD; [4]) was 0 and the “Respiratory, thoracic and mediastinal disorders: patients (events)” value (ambulant boys with DMD; [4]) was 1 (1 event). For the same compound, the “Tympanic membrane perforation: patients (events)” value (ambulant boys with DMD; [4]) was 0, the “Vascular disorders: patients (events)” value (ambulant boys with DMD; [4]) was 1 (1 event) and the “Vomiting: patients (events)” value (ambulant boys with DMD; [4]) was 2 (2 events). For the same compound, the “Abdominal pain upper: patients (events)” value (ambulant boys with DMD; [5]) was 1 (1 event), the “Any treatment-emergent adverse event: patients (events)” value (ambulant boys with DMD; [5]) was 4 (13 events) and the “Chills: patients (events)” value (ambulant boys with DMD; [5]) was 0. For the same compound, the “Cough: patients (events)” value (ambulant boys with DMD; [5]) was 1 (1 event), the “Diarrhoea: patients (events)” value (ambulant boys with DMD; [5]) was 0 and the “Dizziness: patients (events)” value (ambulant boys with DMD; [5]) was 0. For the same compound, the “Ear and labyrinth disorders: patients (events)” value (ambulant boys with DMD; [5]) was 1 (1 event), the “Flushing: patients (events)” value (ambulant boys with DMD; [5]) was 1 (2 events) and the “Gastrointestinal disorders: patients (events)” value (ambulant boys with DMD; [5]) was 1 (1 event). For the same compound, the “General disorders and administration site conditions: patients (events)” value (ambulant boys with DMD; [5]) was 1 (1 event), the “Headache: patients (events)” value (ambulant boys with DMD; [5]) was 2 (3 events) and the “Infections and infestations: patients (events)” value (ambulant boys with DMD; [5]) was 1 (1 event). For the same compound, the “Mouth ulceration: patients (events)” value (ambulant boys with DMD; [5]) was 0, the “Nasopharyngitis: patients (events)” value (ambulant boys with DMD; [5]) was 1 (1 event) and the “Nervous system disorders: patients (events)” value (ambulant boys with DMD; [5]) was 3 (4 events). For the same compound, the “Oropharyngeal pain: patients (events)” value (ambulant boys with DMD; [5]) was 1 (1 event), the “Presyncope: patients (events)” value (ambulant boys with DMD; [5]) was 1 (1 event) and the “Pyrexia: patients (events)” value (ambulant boys with DMD; [5]) was 1 (1 event). The “Respiratory, thoracic and mediastinal disorders: patients (events)” value (ambulant boys with DMD; [5]) was 2 (2 events), the “Tympanic membrane perforation: patients (events)” value (ambulant boys with DMD; [5]) was 1 (1 event) and the “Vascular disorders: patients (events)” value (ambulant boys with DMD; [5]) was 1 (2 events). For the same compound, the “Vomiting: patients (events)” value (ambulant boys with DMD; [5]) was 0, the gastrin levels (ambulant boys with DMD; after a four-week treatment) was “No modifications of gastrin levels” and the “TEAEs of mild intensity” value (ambulant boys with DMD; all cohorts) was “Thirty-five”. For the same compound, the “TEAEs reported as severe” value (ambulant boys with DMD; all cohorts) was 2, the “SAE related to study medication” value (ambulant boys with DMD; all doses, 4 weeks, 20 DMD boys) was “No SAE related to study medication was reported” and the “blood pressure and heart rate” value (ambulant boys with DMD; standing and supine, 4-week treatment) was “devoid of any blood pressure or heart rate lowering effects”. The “treatment emergent adverse events (TEAEs), total events” value (ambulant boys with DMD; twelve patients of 20) was 37, the “TAT (time above 500 ng/ml over 24 h)” value ([1]; Cohort 1, 150 to 225 mg daily oral, Day 1, mean, N 5) was 6.6 h and the “TAT (time above 500 ng/ml over 24 h)” value ([1]; Cohort 1, 150 to 225 mg daily oral, Day 28, mean, N 4) was 8.4 h. For the same compound, the “TAT (time above 500 ng/ml over 24 h)” value ([1]; Cohort 2, 300 to 450 mg daily oral, Day 1, mean, N 5) was 17 h, the “TAT (time above 500 ng/ml over 24 h)” value ([1]; Cohort 2, 300 to 450 mg daily oral, Day 28, mean, N 5) was 15 h and the “TAT (time above 500 ng/ml over 24 h)” value ([1]; Cohort 3, 450 to 600 mg daily oral, Day 1, mean, N 5) was 18 h. For the same compound, the “TAT (time above 500 ng/ml over 24 h)” value ([1]; Cohort 3, 450 to 600 mg daily oral, Day 28, mean, N 5) was 16 h, the “TAT (time above 500 ng/ml over 24 h)” value ([1]; Cohort 4, 600 to 900 mg daily oral, Day 1, mean, N 5) was 19.0 h and the “TAT (time above 500 ng/ml over 24 h)” value ([1]; Cohort 4, 600 to 900 mg daily oral, Day 28, mean, N 5) was 18 h. For the same compound, the “dose linearity of PK” value ([1]; DMD patients) was “dose linear”, the accumulation with time ([1]; DMD patients, repeated dosing 4 weeks) was “no sign of any accumulation” and the “effect of fed condition on AUC24” value ([1]; fed condition) was “no impact”. For the same compound, the “effect of fed condition on Cmax” value ([1]; fed condition) was “decrease”, the “exposure in children compared to healthy adults” value ([1]; in vivo) was “slightly higher exposure than in adults” and the half-life ([1]; T1/2, Cohort 3, 450 to 600 mg daily oral, Day 1, mean, N 5) was 3.9 h. It also gave a half-life ([1]; T1/2, Cohort 3, 450 to 600 mg daily oral, Day 28, mean, N 5) of 3.76 h, a half-life ([1]; T1/2, Cohort 4, 600 to 900 mg daily oral, Day 1, mean, N 5) of 3.9 h and a half-life ([1]; T1/2, Cohort 4, 600 to 900 mg daily oral, Day 28, mean, N 5) of 3.75 h. The “time post dose at which Cmax occurred” value ([1]; oral immediate release capsules, Days 1 and 28) was 1 to 2 h, the “CK T: Term (TRT, linear mixed effect model, Day 28 vs Day 0)” value [2] was −0.3851 and the “IGFBP6: Term (TRT, linear mixed effect model, Day 28 vs Day 0)” value (IGFBP6) was −0.3144. For the same compound, the maximum tolerated dose (healthy male subjects) was “could not be defined”, the “exposure/concentration range with an efficacious response” value (animal models) was 500 to 2500 ng/mL and the NHE-1 inhibition [3] was “potent and selective inhibitor”.
